{"source": "ChEMBL document CHEMBL1212920", "about": "“Discovery of 6-(aminomethyl)-5-(2,4-dichlorophenyl)-7-methylimidazo[1,2-a]pyrimidine-2-carboxamides as potent, selective dipeptidyl peptidase-4 (DPP4) inhibitors” (J Med Chem, 2010)", "key": {"hERG (KCNH2)": {"target": "hERG (KCNH2) (Homo sapiens, UniProt Q12809)", "sequence (Q12809 whole entry)": "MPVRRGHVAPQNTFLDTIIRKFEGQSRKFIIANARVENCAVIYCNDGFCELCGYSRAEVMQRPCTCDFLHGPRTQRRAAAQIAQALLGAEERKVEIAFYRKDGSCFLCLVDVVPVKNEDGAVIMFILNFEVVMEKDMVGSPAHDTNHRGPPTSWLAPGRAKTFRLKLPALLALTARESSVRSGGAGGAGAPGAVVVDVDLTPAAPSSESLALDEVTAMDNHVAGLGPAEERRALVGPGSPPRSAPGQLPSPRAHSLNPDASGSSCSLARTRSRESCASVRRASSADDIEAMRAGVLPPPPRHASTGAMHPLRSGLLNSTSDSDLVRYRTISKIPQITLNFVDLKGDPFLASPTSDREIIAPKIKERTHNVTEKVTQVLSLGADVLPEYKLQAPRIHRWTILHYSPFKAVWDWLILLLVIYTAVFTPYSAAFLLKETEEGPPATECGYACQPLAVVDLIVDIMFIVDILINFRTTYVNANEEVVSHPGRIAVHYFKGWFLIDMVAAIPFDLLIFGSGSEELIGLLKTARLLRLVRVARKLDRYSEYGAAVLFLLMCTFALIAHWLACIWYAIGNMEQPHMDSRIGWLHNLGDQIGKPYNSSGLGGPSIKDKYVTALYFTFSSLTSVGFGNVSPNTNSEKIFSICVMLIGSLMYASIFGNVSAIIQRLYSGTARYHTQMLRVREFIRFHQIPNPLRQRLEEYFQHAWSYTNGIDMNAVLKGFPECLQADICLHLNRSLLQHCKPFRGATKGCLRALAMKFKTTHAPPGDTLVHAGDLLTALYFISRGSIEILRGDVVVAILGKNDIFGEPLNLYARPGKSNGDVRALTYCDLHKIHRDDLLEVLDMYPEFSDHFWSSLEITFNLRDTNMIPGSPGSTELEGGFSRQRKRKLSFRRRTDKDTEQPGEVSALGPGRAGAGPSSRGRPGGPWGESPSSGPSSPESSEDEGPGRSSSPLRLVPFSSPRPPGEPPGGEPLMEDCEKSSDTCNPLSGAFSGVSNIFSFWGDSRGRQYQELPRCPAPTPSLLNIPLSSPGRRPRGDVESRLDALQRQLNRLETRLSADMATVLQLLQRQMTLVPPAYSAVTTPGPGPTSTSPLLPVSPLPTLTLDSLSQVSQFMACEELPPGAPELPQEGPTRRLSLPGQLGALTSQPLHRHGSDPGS", "assay": "Inhibition of human ERG at 10 uM"}, "[1]": {"assay": "Membrane permeability by PAMPA assay", "type": "ADME", "settings": "read-out: permeability"}, "Canis familiaris": {"test_system": "Canis familiaris", "assay": "Volume of distribution at steady state in dog at 5 umol/kg, intra arterial and 2 umol/kg, po", "type": "ADME, organism-based, Canis lupus familiaris", "settings": "in vivo"}, "[2]": {"assay": "Cmax in rat at 5 umol/kg, intra arterial and 2 umol/kg, po after 0.6 hrs", "type": "ADME, organism-based", "design": "dose 5 umol/kg, route oral", "settings": "in vivo", "method_in_brief": "(§1)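 Rat pharmacokinetics after a 5 μmol/kg intraarterial dose and a 2 μmol/kg oral dose, with water as vehicle. Urine collected over 24 h and the fraction of dose excreted as unchanged parent measured. Terminal half-life estimated after intraarterial dosing.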"}, "[3]": {"assay": "Drug excretion in rat urine at 5 umol/kg, intra arterial and 2 umol/kg, po", "type": "ADME, organism-based", "settings": "read-out: Activity", "method_in_brief": "as §1"}, "[4]": {"assay": "Half life in dog at 5 umol/kg, intra arterial and 2 umol/kg, po", "type": "ADME, organism-based, Canis lupus familiaris", "settings": "in vivo"}, "[5]": {"assay": "Clearance in iv dosed rat", "type": "ADME, organism-based", "settings": "in vivo", "method_in_brief": "as §1"}, "Mus musculus [6]": {"test_system": "Mus musculus", "assay": "Antidiabetic activity in ob/ob mouse assessed as reduction in blood glucose level at 1 umol/kg, po administered 1 hr prior to glucose challenge by oral glucose tolerance test", "type": "functional", "design": "scale not given: the % may be the effect or the level left", "method_in_brief": "(§2)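 Male ob/ob mice, 13-14 weeks old, fed a 10% fat diet, fasted overnight. Given vehicle (water) or inhibitor orally at -60 min, then oral glucose 2 g/kg at 0 min. Tail bleeds into EDTA tubes at -60, 0, 15, 30, 60, 90 and 120 min. Plasma glucose read by glucometer, insulin by mouse ELISA. Mean of 12-24 mice/group; one-way ANOVA with Dunnett's test.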"}, "Mus musculus [7]": {"test_system": "Mus musculus", "assay": "Antidiabetic activity in ob/ob mouse assessed as reduction in blood glucose level at 3 umol/kg, po administered 1 hr prior to glucose challenge by oral glucose tolerance test", "type": "functional", "design": "scale not given: the % may be the effect or the level left", "method_in_brief": "as §2"}, "[8]": {"assay": "Drug excretion in dog urine at 5 umol/kg, intra arterial and 2 umol/kg, po", "type": "ADME, organism-based, Canis lupus familiaris", "settings": "read-out: Activity"}, "[9]": {"assay": "Half life in rat at 5 umol/kg, intra arterial and 2 umol/kg, po", "type": "ADME, organism-based", "settings": "in vivo", "method_in_brief": "as §1"}, "[10]": {"assay": "Oral bioavailability in dog at 2 umol/kg, po", "type": "ADME, organism-based, Canis lupus familiaris", "settings": "in vivo"}, "[11]": {"assay": "Oral bioavailability in rat at 2 umol/kg, po", "type": "ADME, organism-based", "settings": "in vivo", "method_in_brief": "as §1"}, "[12]": {"assay": "Clearance in iv dosed dog", "type": "ADME, organism-based, Canis lupus familiaris", "settings": "in vivo"}, "[13]": {"assay": "AUC (0 to infinity) in rat at 5 umol/kg, intra arterial and 2 umol/kg, po", "type": "ADME, organism-based", "design": "dose 5 umol/kg, route oral, time infinity", "settings": "plasma", "method_in_brief": "as §1"}, "Rattus norvegicus": {"test_system": "Rattus norvegicus", "assay": "Volume of distribution at steady state in rat at 5 umol/kg, intra arterial and 2 umol/kg, po", "type": "ADME, organism-based", "settings": "in vivo", "method_in_brief": "as §1"}, "Dipeptidyl peptidase 8": {"target": "Dipeptidyl peptidase 8 (Homo sapiens, UniProt Q6V1X1)", "sequence (Q6V1X1 whole entry)": "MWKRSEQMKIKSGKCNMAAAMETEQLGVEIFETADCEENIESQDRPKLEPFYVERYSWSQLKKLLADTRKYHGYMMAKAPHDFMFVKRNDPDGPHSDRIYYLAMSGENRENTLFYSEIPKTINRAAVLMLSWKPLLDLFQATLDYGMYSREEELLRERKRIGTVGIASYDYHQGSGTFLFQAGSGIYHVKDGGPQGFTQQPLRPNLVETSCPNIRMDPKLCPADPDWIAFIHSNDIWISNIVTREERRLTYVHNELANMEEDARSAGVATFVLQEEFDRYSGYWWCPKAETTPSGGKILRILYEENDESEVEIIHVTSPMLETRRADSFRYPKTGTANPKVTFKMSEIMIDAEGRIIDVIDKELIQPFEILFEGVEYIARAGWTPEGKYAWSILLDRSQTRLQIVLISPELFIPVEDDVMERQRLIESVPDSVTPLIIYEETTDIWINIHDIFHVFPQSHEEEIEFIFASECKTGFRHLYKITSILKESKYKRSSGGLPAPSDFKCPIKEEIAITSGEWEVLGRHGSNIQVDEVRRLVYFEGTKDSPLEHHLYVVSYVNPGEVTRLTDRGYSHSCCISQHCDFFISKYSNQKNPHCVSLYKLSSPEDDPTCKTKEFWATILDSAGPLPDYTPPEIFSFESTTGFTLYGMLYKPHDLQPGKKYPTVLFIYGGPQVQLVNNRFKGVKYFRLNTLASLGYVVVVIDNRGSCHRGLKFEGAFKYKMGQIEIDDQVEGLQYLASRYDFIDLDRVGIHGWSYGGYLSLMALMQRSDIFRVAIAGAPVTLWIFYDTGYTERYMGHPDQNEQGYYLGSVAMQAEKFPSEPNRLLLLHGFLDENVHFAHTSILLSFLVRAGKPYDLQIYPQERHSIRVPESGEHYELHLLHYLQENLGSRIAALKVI", "assay": "Inhibition of human DPP8"}, "Dipeptidyl peptidase 9": {"target": "Dipeptidyl peptidase 9 (Homo sapiens, UniProt Q86TI2)", "sequence (Q86TI2 whole entry)": "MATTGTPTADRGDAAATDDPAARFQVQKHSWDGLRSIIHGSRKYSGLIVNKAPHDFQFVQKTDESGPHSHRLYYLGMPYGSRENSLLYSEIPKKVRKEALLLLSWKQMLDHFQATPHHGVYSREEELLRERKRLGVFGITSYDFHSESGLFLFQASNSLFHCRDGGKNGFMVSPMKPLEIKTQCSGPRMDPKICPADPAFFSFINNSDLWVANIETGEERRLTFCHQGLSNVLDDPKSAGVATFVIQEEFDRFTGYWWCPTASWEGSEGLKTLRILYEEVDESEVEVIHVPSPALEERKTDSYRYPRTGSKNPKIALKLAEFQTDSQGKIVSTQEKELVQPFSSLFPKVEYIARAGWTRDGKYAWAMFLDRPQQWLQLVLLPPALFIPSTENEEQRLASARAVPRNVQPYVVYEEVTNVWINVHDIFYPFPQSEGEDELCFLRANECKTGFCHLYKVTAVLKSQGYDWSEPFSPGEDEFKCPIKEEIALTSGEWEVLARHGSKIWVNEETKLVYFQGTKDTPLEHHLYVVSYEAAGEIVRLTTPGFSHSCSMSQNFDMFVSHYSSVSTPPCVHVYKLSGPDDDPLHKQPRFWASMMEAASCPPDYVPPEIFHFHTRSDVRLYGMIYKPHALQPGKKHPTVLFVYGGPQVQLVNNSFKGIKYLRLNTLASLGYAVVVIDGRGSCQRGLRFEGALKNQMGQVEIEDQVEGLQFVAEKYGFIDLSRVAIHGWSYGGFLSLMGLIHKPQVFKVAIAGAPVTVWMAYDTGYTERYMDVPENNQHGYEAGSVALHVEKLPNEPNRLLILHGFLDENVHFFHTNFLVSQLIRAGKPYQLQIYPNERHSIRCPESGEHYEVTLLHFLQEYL", "assay": "Inhibition of human DPP9"}, "[14]": {"assay": "Permeability across human Caco-2 cells", "type": "ADME, cell-based", "settings": "read-out: permeability"}, "[15]": {"assay": "Cmax in ob/ob mouse at 3 mg/kg, po after 1 hr", "type": "ADME, organism-based", "design": "dose 3 mg/kg, route oral", "settings": "in vivo"}, "Mus musculus [16]": {"test_system": "Mus musculus", "assay": "In vivo inhibition of DPP4 activity in ob/ob mouse plasma at 3 umol/kg, po", "type": "functional"}, "Mus musculus [17]": {"test_system": "Mus musculus", "assay": "In vivo inhibition of DPP4 activity in ob/ob mouse plasma at 1 umol/kg, po", "type": "functional"}, "Mus musculus [18]": {"test_system": "Mus musculus", "assay": "Antidiabetic activity in ob/ob mouse assessed as increase in insulin level at 1 umol/kg, po administered 1 hr prior to glucose challenge by oral glucose tolerance test", "type": "functional", "method_in_brief": "as §2"}, "Mus musculus [19]": {"test_system": "Mus musculus", "assay": "Antidiabetic activity in ob/ob mouse assessed as increase in insulin level at 3 umol/kg, po administered 1 hr prior to glucose challenge by oral glucose tolerance test", "type": "functional", "method_in_brief": "as §2"}}}
{"smiles": "Cc1nc2nc(-c3ccccc3)cn2c(-c2ccc(Cl)cc2Cl)c1CN", "values": [{"measurement": "inhibition at 10 µM", "setting": "hERG (KCNH2)", "value": 74, "unit": "%"}]}
{"smiles": "CCOC(=O)c1cn2c(-c3ccc(Cl)cc3Cl)c(CN)c(C)nc2n1", "values": [{"measurement": "inhibition at 10 µM", "setting": "hERG (KCNH2)", "value": 23, "unit": "%"}]}
{"smiles": "Cc1nc2nc(C(=O)N3CCCC3)cn2c(-c2ccc(Cl)cc2Cl)c1CN", "values": [{"measurement": "Papp", "setting": "[1]", "value": 51.8, "unit": "×10⁻⁶ cm/s"}]}
{"smiles": "Cc1nc2nc(C(=O)N3CCOCC3)cn2c(-c2ccc(Cl)cc2Cl)c1CN", "values": [{"measurement": "Vdss", "setting": "Canis familiaris", "value": 1.5, "unit": "L/kg"}, {"measurement": "Cmax", "setting": "[2]", "value": 324, "unit": "nM"}, {"measurement": "dose excreted", "setting": "[3]", "value": 56, "unit": "%"}, {"measurement": "half-life", "setting": "[4]", "value": 4.6, "unit": "h"}, {"measurement": "clearance", "setting": "[5]", "value": 25.4, "unit": "mL/min/kg"}, {"measurement": "Papp", "setting": "[1]", "value": 46.4, "unit": "×10⁻⁶ cm/s"}, {"measurement": "Activity", "setting": "Mus musculus [6]", "value": 66, "unit": "%"}, {"measurement": "Activity", "setting": "Mus musculus [7]", "value": 63, "unit": "%"}, {"measurement": "dose excreted", "setting": "[8]", "value": 41, "unit": "%"}, {"measurement": "half-life", "setting": "[9]", "value": 1.6, "unit": "h"}, {"measurement": "bioavailability", "setting": "[10]", "value": 76, "unit": "%"}, {"measurement": "bioavailability", "setting": "[11]", "value": 54, "unit": "%"}, {"measurement": "clearance", "setting": "[12]", "value": 7.9, "unit": "mL/min/kg"}, {"measurement": "AUC(0-inf)", "setting": "[13]", "value": 0.714, "unit": "µM·h"}, {"measurement": "Vdss", "setting": "Rattus norvegicus", "value": 1.3, "unit": "L/kg"}]}
{"smiles": "Cc1nc2nc(C(=O)NC3CCN(C(C)C)CC3)cn2c(-c2ccc(Cl)cc2Cl)c1CN", "values": [{"measurement": "Ki", "setting": "Dipeptidyl peptidase 8", "value": "> 10", "unit": "µM"}, {"measurement": "Ki", "setting": "Dipeptidyl peptidase 9", "value": "> 10", "unit": "µM"}]}
{"smiles": "Cc1nc2nc(C(=O)NCCN3CCCCC3)cn2c(-c2ccc(Cl)cc2Cl)c1CN", "values": [{"measurement": "Ki", "setting": "Dipeptidyl peptidase 9", "value": "> 30", "unit": "µM"}]}
{"smiles": "Cc1nc2nc(C(=O)N3CC[C@H](NS(C)(=O)=O)C3)cn2c(-c2ccc(Cl)cc2Cl)c1CN", "values": [{"measurement": "Papp", "setting": "[14]", "value": "< 1.5", "unit": "×10⁻⁶ cm/s"}, {"measurement": "Cmax", "setting": "[15]", "value": 45, "unit": "nM"}]}
{"smiles": "CCn1nccc1NC(=O)c1cn2c(-c3ccc(Cl)cc3Cl)c(CN)c(C)nc2n1", "values": [{"measurement": "inhibition in vivo at 3 µmol/kg", "setting": "Mus musculus [16]", "value": 52.8, "unit": "%"}, {"measurement": "inhibition in vivo at 1 µmol/kg", "setting": "Mus musculus [17]", "value": 62, "unit": "%"}, {"measurement": "dose excreted", "setting": "[3]", "value": 4.4, "unit": "%"}, {"measurement": "clearance", "setting": "[5]", "value": 43.2, "unit": "mL/min/kg"}, {"measurement": "Papp", "setting": "[1]", "value": 66.9, "unit": "×10⁻⁶ cm/s"}, {"measurement": "Activity", "setting": "Mus musculus [6]", "value": 40, "unit": "%"}, {"measurement": "Activity", "setting": "Mus musculus [7]", "value": 58, "unit": "%"}, {"measurement": "inhibition at 10 µM", "setting": "hERG (KCNH2)", "value": 31, "unit": "%"}, {"measurement": "half-life", "setting": "[9]", "value": 2.1, "unit": "h"}, {"measurement": "Activity", "setting": "Mus musculus [18]", "value": 93, "unit": "%"}, {"measurement": "bioavailability", "setting": "[11]", "value": 64, "unit": "%"}, {"measurement": "Activity", "setting": "Mus musculus [19]", "value": 129, "unit": "%"}, {"measurement": "Vdss", "setting": "Rattus norvegicus", "value": 3.9, "unit": "L/kg"}]}
